Active and inactive are the calls of the source. Some results are limits rather than exact numbers.

The IC50 is the concentration that gives 50% inhibition.

The target in test [1] is T1, Geranylgeranyl pyrophosphate synthase (Homo sapiens, UniProt O95749).
T1 sequence (O95749 whole entry): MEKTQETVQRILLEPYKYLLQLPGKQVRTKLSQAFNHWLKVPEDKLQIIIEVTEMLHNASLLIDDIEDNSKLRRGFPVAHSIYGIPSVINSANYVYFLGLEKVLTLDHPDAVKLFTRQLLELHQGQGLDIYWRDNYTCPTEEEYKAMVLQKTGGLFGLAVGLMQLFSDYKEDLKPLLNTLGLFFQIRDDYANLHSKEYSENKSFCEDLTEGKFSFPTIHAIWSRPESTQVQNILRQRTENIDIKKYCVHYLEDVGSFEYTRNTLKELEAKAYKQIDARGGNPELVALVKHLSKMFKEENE
Briefly: Inhibition of GGDPS (unknown origin) using recombinant enzyme by enzyme assay.

Test [2] deals with T2, Geranylgeranyl pyrophosphate synthase (Homo sapiens) (UniProt O95749).
T2 sequence (whole entry): T1 sequence (O95749 whole entry)
Briefly: Inhibition of GGDPS (unknown origin) using uRAP1a as substrate in RPMI-8226 cells by measuring lowest effective concentration by measuring unmodified Rap1a by immunoblot based ELISA analysis. The format is cell-based. The method, boiled down:
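Lowest effective concentration in RPMI-8226 cells after 48 h exposure. It is defined as the lowest level giving both a visible unprenylated Rap1a band on immunoblot (β-tubulin loading control) and a statistically significant rise (p<0.05, t-test vs untreated cells) in intracellular lambda light chain by ELISA. Based on n=3 independent experiments.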

The target of test [3] is T2, Geranylgeranyl pyrophosphate synthase (Homo sapiens). As to the kind of experiment: Inhibition of GGDPS (unknown origin) using uRAP1a as substrate in RPMI-8226 cells assessed as disruption of geranylgeranylation by measuring unmodified Rap1a at 10 uM incubated for 48 hrs by immunoblot analysis. The format is cell-based. The method in brief: (§1)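 RPMI-8226 myeloma cells exposed 48 h to varying test concentrations, with lovastatin (10 μM) as positive control. Lysates were immunoblotted with an antibody that recognises only unprenylated Rap1a, with β-tubulin as loading control. Gels are representative of three independent studies.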
Background: In western blotting, separated proteins are transferred to a membrane and probed.

The target is the same in test [4]. As to the kind of experiment: Inhibition of GGDPS (unknown origin) using uRAP1a as substrate in RPMI-8226 cells assessed as disruption of geranylgeranylation by measuring unmodified Rap1a at 0.5 uM incubated for 48 hrs by immunoblot analysis. Format: cell-based. The method in brief: as §1
Test [5] has the same target. Briefly: Inhibition of GGDPS (unknown origin) using uRAP1a as substrate in RPMI-8226 cells assessed as disruption of geranylgeranylation by measuring unmodified Rap1a at […] incubated for 48 hrs by immunoblot analysis. The format is cell-based. As to conditions: dose 0.25 µM.

As to `CC(C)=CCC/C(C)=C\CCn1cc(CC(N)(P(=O)(O)O)P(=O)(O)O)nn1`, in test [1], the IC50 is 49.4 nM. The compound also came in with an MEC in test [2] of 0.25 µM.

Take `CC(C)=CCC/C(C)=C/CCn1cc(CC(N)(P(=O)(O)O)P(=O)(O)O)nn1`: in test [1], the IC50 is 52.1 nM. Moreover, the MEC in test [2] worked out at 1 µM.

Regarding `CC(C)=CCC/C(C)=C/Cn1cc(CC(N)(P(=O)(O)O)P(=O)(O)O)nn1`, the half-maximal inhibitory concentration (IC50) in test [1] was above 100000 nM. For the same compound, the inhibition entry in test [3] is “inactive”.

As for `CC(C)=CCCC(C)=CCn1cc(CC(N)(P(=O)(O)O)P(=O)(O)O)nn1`, the IC50 in test [1] was 3760 nM. Moreover, the inhibition result in test [4] was “Active”. For the same compound, in test [2], the MEC came to 0.5 µM.

In test [2], `CC(C)=CCC/C(C)=C/CCn1cc(CC(P(=O)(O)O)P(=O)(O)O)nn1` showed an MEC of 0.03 µM.

Take `CC(C)=CCC/C(C)=C\Cn1cc(CC(N)(P(=O)(O)O)P(=O)(O)O)nn1`: in test [1], the 50% inhibitory concentration (IC50) was 270 nM. The inhibition entry in test [5] is “Active”. In addition, the MEC in test [2] is 0.25 µM.

For the origin of these results see ChEMBL document CHEMBL5579803, “α-Amino bisphosphonate triazoles serve as GGDPS inhibitors” (Bioorg Med Chem Lett, 2024).
